Inhibition and Activity data for 7 molecules are collected here from ChEMBL document CHEMBL2034962, “Immunosuppressive decalin derivatives from red yeast rice” (J Nat Prod, 2012).

In data set [1] the test system is T-cell. Briefly: Immunosuppressive activity in human T lymphocytes assessed as inhibition of PMA-ionomycin-induced cell proliferation at 10 to 100 uM after 72 hrs by BrdU-based ELISA analysis. It is filed as functional. In outline: (§1)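 Nonadherent buffy-coat T lymphocytes (Ficoll, adherence-depleted) at 10^5 cells/well in RPMI 1640 + 10% FBS, in triplicate. Costimulated with PMA–ionomycin ± compound (10–100 μM) for 72 h. BrdU added at 10 μM final, 14 h before the end. Incorporation read by ELISA. Lovastatin and simvastatin served as positive controls. Means ± SEM, one-way ANOVA.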
For orientation: In an ELISA, binding on a coated surface is turned into a signal by an enzyme label.

Data set [2] is described as follows: Cytotoxicity against human T lymphocytes at 10 to 100 uM after 72 hrs by MTT assay. The following applies: t-cell. In outline: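 T cells from buffy-coat blood via Ficoll separation, with macrophages removed by adherence. Cultured at 1 × 10^5 cells/well in RPMI 1640 + 10% FBS, n = 3, with 10–100 μM compound for 72 h. MTT (5 mg/mL) added for 4 h, then dissolved in 10% SDS/50% DMF, pH 7.2. A570 read; viability = Atreated/Acontrol × 100.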
(Tetrazolium dyes change colour on reduction, which living cells bring about.)

Data set [3] has as its system T-cell. Briefly: Immunosuppressive activity in human T lymphocytes assessed as inhibition of PMA-ionomycin-induced cell proliferation after 72 hrs by BrdU-based ELISA analysis. Format: functional. In outline: as §1

Structures are written as SMILES. Calls of active or inactive are those of the source. No cut-off for these calls is given here.

`C[C@H]1C=C2C=C[C@H](C)/C(=C\CC(=O)O)[C@H]2CC1` [MONASCUSIC ACID E]: the inhibition result in data set [1] was “Active”. For the same molecule, the Activity result in data set [2] is on record as “Non-toxic”.
In the case of `C[C@@H]1CC[C@@H]2[C@@H](/C=C/C(=O)O)[C@@H](C)C=C[C@H]2C1` [MONASCUSIC ACID B], in data set [3], the inhibition entry was “Dose-dependent effect”. Moreover, the outcome in data set [1] was Active. Besides, in data set [2], the Activity entry is “Non-toxic”.
On the same counts, the results for `C[C@H]1C=C2C=C[C@H](C)[C@H](CCC(=O)O)[C@H]2CC1` [MONASCUSIC ACID A] are “Dose-dependent effect”, “Active” and “Non-toxic”.
`C[C@@H]1CC[C@@H]2[C@@H](CCC(=O)O)[C@@H](C)C=C[C@H]2C1` [HEPTAKETIDE]: the inhibition entry in data set [3] is “Dose-dependent effect”. In data set [1], the result was Active. Moreover, the Activity entry in data set [2] is recorded as “Non-toxic”.
With `C[C@H]1C=C2C=C[C@H](C)[C@]3(CCC(=O)O3)[C@H]2CC1` (relative stereo), in data set [1], the inhibition result is “Active”. The Activity result in data set [2] is given as “Non-toxic”.
Turning to `C[C@H]1C=C2C=C[C@H](C)[C@H](/C=C/C(=O)O)[C@H]2CC1` [MONASCUSIC ACID D], in data set [3], the inhibition result was “Dose-dependent effect”. Besides, the result in data set [1] was Active. Further, the Activity entry in data set [2] is reported as “Non-toxic”.
With `C[C@@H]1CC[C@@H]2/C(=C/CC(=O)O)[C@@H](C)C=C[C@H]2C1` [MONASCUSIC ACID C], the inhibition entry in data set [3] is “Dose-dependent effect”. Besides, the result in data set [1] was Active. Also, the Activity entry in data set [2] is reported as “Non-toxic”.
